Reference: ChEMBL document CHEMBL1142934, “Molecular modeling of the human P2Y2 receptor and design of a selective agonist, 2'-amino-2'-deoxy-2-thiouridine 5'-triphosphate” (J Med Chem, 2007)
pEC50: −log10 of the molar value.

How the values were obtained:
Format in all cases: functional, cell-based
[1] = target: T1, P2Y purinoceptor 4 (Homo sapiens, UniProt P51582); experiment: Agonist activity at human recombinant P2Y4 receptor expressed in 1321N1 cells assessed as stimulation of phospholipase C
Outline: (§1)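 Human P2Y2, P2Y4 or P2Y6 receptors stably expressed in 1321N1 astrocytoma cells. PLC activation was measured across a concentration range of each nucleotide. Tritiated inositol phosphates formed from a radiolabeled myo-inositol precursor were quantified by a standard ion exchange method. EC50 was the concentration giving 50% of the maximal effect, fitted with a four-parameter logistic equation. Values are mean ± standard error, N = 3.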

[2] = target: T2, P2Y purinoceptor 6 (Homo sapiens, UniProt Q15077); experiment: Agonist activity at human recombinant P2Y6 receptor expressed in 1321N1 cells assessed as stimulation of phospholipase C; outline: as §1
[3] = target: P2Y purinoceptor 2 (Homo sapiens, UniProt P41231); experiment: Agonist activity at human recombinant P2Y2 receptor expressed in 1321N1 cells assessed as stimulation of phospholipase C
Outline: as §1, with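 “method.” for “method. EC50 was the concentration giving 50% of the maximal effect, fitted with a four-parameter logistic equation.”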

[4] = target: T1, P2Y purinoceptor 4; experiment: Antagonistic activity at human recombinant P2Y4 receptor expressed in 1321N1 cells; conditions: filed as antagonist
[5] = target: T2, P2Y purinoceptor 6; experiment: Agonist activity at human recombinant P2Y6 receptor expressed in 1321N1 cells assessed as intracellular calcium mobilization

T2 sequence (Q15077 whole entry): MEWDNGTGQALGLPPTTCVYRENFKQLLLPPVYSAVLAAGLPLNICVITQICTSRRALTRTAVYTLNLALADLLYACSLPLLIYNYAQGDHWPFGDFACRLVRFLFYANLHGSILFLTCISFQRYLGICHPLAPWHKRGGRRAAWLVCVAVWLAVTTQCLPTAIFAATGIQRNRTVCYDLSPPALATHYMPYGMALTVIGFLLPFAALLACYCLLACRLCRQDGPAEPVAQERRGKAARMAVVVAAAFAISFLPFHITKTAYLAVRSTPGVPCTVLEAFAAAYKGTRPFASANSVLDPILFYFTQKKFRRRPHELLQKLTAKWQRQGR
P2Y purinoceptor 2, sequence (P41231 whole entry): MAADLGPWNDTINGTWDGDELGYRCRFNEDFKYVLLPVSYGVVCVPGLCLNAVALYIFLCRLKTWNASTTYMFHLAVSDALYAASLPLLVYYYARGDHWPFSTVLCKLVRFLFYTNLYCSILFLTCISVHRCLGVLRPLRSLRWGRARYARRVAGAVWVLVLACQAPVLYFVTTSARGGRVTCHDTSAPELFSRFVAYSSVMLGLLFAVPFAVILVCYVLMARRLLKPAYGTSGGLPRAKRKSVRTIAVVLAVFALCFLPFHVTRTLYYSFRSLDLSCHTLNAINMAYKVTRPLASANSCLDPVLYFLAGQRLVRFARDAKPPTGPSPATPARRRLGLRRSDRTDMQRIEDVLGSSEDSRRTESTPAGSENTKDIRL
T1 sequence (P51582 whole entry): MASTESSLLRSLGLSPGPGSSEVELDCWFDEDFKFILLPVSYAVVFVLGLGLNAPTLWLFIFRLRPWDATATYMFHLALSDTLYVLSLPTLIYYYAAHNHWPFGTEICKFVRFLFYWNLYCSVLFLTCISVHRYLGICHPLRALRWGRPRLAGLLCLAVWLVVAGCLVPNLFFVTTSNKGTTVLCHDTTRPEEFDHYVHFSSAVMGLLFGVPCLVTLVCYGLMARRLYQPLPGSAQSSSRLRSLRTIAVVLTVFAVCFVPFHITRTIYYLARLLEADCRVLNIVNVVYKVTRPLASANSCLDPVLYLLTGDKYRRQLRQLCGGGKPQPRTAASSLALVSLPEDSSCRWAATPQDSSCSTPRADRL

SMILES	EC50 [1]	pEC50 [2]	EC50 [3]	EC50 [2]	other results
N[C@@H]1[C@H](O)[C@@H](COP(=O)(O)OP(=O)(O)OP(=O)(O)O)O[C@H]1n1ccc(=O)[nH]c1=O	1200 nM (agonist)	< 4.00	62 nM (agonist)		
O=c1ccn([C@@H]2O[C@H](COP(=O)(O)OP(=O)(O)OP(=O)(O)OP(=O)(O)OC[C@H]3OC(O)[C@H](O)[C@@H]3O)[C@@H](O)[C@H]2O)c(=O)[nH]1 (some centres not stated)			1880 nM (agonist)		
Nc1ccn([C@H]2C[C@H](O)[C@@H](COP(=O)(O)OP(=O)(O)OP(=O)(O)OP(=O)(O)OC[C@H]3O[C@@H](n4ccc(=O)[nH]c4=O)[C@H](O)[C@@H]3O)O2)c(=O)n1 [DENUFOSOL]			270 nM (agonist)		
O=c1ccn([C@@H]2O[C@H](COP(=O)(O)OP(=O)(O)OP(=O)(O)O)[C@@H](O)[C@H]2O)c(=S)[nH]1	350 nM (agonist)		35 nM (agonist)	1500 nM (agonist)	
O=C(N[C@@H]1[C@H](O)[C@@H](COP(=O)(O)OP(=O)(O)OP(=O)(O)O)O[C@H]1n1ccc(=O)[nH]c1=S)C(F)(F)F	8300 nM (agonist)		470 nM (agonist)		
Nc1ncnc2c1ncn2[C@@H]1O[C@H](COP(=O)(O)OP(=O)(O)OP(=O)(O)O)[C@@H](O)[C@H]1O					Activity [4]: Antagonist; Kb [4]: 708 nM
O=c1ccn([C@@H]2O[C@H](COP(=O)(O)OP(=O)(O)OP(=O)(O)O)[C@@H](O)[C@H]2O)c(=O)[nH]1 [URIDINE TRIPHOSPHATE]	73 nM (agonist)		49 nM (agonist)		EC50 [5]: > 10000 nM (agonist)
O=c1ccn([C@H]2C[C@H](O)[C@@H](COP(=O)(O)OP(=O)(O)OP(=O)(O)O)O2)c(=O)[nH]1			1080 nM (agonist)		
O=c1[nH]c(=O)n([C@@H]2O[C@H](COP(=O)(O)OP(=O)(O)OP(=O)(O)O)[C@@H](O)[C@H]2O)cc1Br			750 nM (agonist)		
[N-]=[N+]=Nc1cn([C@@H]2O[C@H](COP(=O)(O)OP(=O)(O)OP(=O)(O)O)[C@@H](O)[C@H]2O)c(=O)[nH]c1=O			1800 nM (agonist)	467 nM (agonist)	
O=c1ccn([C@@H]2O[C@H](COP(=O)(O)OP(=O)(O)OP(=O)(O)OP(=O)(O)OC[C@H]3O[C@@H](n4ccc(=O)[nH]c4=O)[C@H](O)[C@@H]3O)[C@@H](O)[C@H]2O)c(=O)[nH]1 [DIQUAFOSOL]					EC50 [5]: 20000 nM (agonist)
O=c1ccn([C@@H]2O[C@H](COP(=O)(O)OP(=O)(O)OP(=O)(O)S)[C@@H](O)[C@H]2O)c(=O)[nH]1 (some centres not stated)			240 nM (agonist)		
Cc1cn([C@@H]2O[C@H](COP(=O)(O)OP(=O)(O)OP(=O)(O)O)[C@@H](O)[C@H]2O)c(=O)[nH]c1=O [THYMIDINE_TRIPHOSPHATE]	3900 nM (agonist)		480 nM (agonist)	140 nM (agonist)	
N[C@@H]1[C@H](O)[C@@H](COP(=O)(O)OP(=O)(O)OP(=O)(O)O)O[C@H]1n1ccc(=O)[nH]c1=S	2400 nM (agonist)	< 5.00	8 nM (agonist)		
Nc1cn([C@@H]2O[C@H](COP(=O)(O)OP(=O)(O)OP(=O)(O)O)[C@@H](O)[C@H]2O)c(=O)[nH]c1=O			5600 nM (agonist)	333 nM (agonist)	
O=c1[nH]c(=O)n([C@@H]2O[C@H](COP(=O)(O)OP(=O)(O)OP(=O)(O)O)[C@@H](O)[C@H]2O)cc1I			830 nM (agonist)		
CC(=O)N[C@@H]1[C@H](O)[C@@H](COP(=O)(O)OP(=O)(O)OP(=O)(O)O)O[C@H]1n1ccc(=O)[nH]c1=S			6500 nM (agonist)		
CO[C@@H]1[C@H](O)[C@@H](COP(=O)(O)OP(=O)(O)OP(=O)(O)O)O[C@H]1n1ccc(=O)[nH]c1=O			14300 nM (agonist)		
